Drawing on ChEMBL document CHEMBL1158068, “Chaetocochins A-C, epipolythiodioxopiperazines from Chaetomium cochliodes” (2006), this text covers GI50 for four compounds.

Molecules are shown by their SMILES. ≈ marks a conversion by molar mass, not a printed value.

Holding throughout (format): functional
The nature of assay [1]: Growth inhibition of human Bre-04 cells after 48 hrs by SRB assay. To be noted: Bre04, 48 h. In outline:
(§1)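 ATCC cancer lines (Bre-04 = MDA-MB-231, Lu-04 = NCI-H460, N-04 = SF-268), cultured per supplier instructions. Cells seeded in 96-well plates, incubated 16 h at 37 °C, then exposed to a range of compound concentrations for 48 h. Taxol served as positive control. Cytotoxicity read by colorimetric sulforhodamine B (SRB) chemosensitivity assay.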

Assay [2] in a line: Growth inhibition of human N-04 cells after 48 hrs by SRB assay. To be noted: N04, 48 h. In short, it runs like this:
as §1

Assay [3] can be described thus: Growth inhibition of human Lu-04 cells after 48 hrs by SRB assay. To be noted: Lu04, 48 h. In short, it runs like this:
as §1

For `CS[C@]12COCN3c4ccccc4[C@]4(C[C@]5(SC)C(=O)N(C)[C@@](CO)(SC)C(=O)N5[C@@H]34)n3cc(c4ccccc43)C[C@](SC)(C(=O)N1C)N(C)C2=O` [CHAETOCOCHIN A], the 50% growth inhibitory concentration (GI50) was 4.1 mg/L (≈ 5.24 µM) in assay [1], 7 mg/L (≈ 8.94 µM) in assay [2] and 3.4 mg/L (≈ 4.34 µM) in assay [3].
Turning to `CC(=O)O[C@H]1C(=O)[C@@]2(C)[C@H]([C@H](OC(=O)c3ccccc3)[C@]3(O)C[C@H](OC(=O)[C@H](O)[C@@H](NC(=O)c4ccccc4)c4ccccc4)C(C)=C1C3(C)C)[C@]1(OC(C)=O)CO[C@@H]1C[C@@H]2O` [PACLITAXEL], the values for the GI50 in assay [1], in assay [2] and in assay [3] were 0.04 mg/L (≈ 0.0468 µM), 0.04 mg/L (≈ 0.0468 µM) and 0.03 mg/L (≈ 0.0351 µM), respectively.
Turning to `CS[C@@]1(CO)C(=O)N(C)[C@@](Cc2cn([C@]34C[C@@]56SS[C@@](CO)(C(=O)N5[C@H]3Nc3ccccc34)N(C)C6=O)c3ccccc23)(SC)C(=O)N1C` [CHAETOCOCHIN C], the results for the 50% growth inhibitory concentration (GI50) in assay [1], in assay [2] and in assay [3] were 0.4 mg/L (≈ 0.54 µM), 0.4 mg/L (≈ 0.54 µM) and 1.9 mg/L (≈ 2.56 µM), respectively.
On to `CS[C@@]1(CO)C(=O)N(C)[C@@](Cc2cn([C@]34C[C@]5(SC)C(=O)N(C)[C@@](CO)(SC)C(=O)N5[C@H]3Nc3ccccc34)c3ccccc23)(SC)C(=O)N1C`, for which the values for the GI50 in assay [1], in assay [2] and in assay [3] were 0.06 mg/L (≈ 0.0778 µM), 0.2 mg/L (≈ 0.259 µM) and 0.05 mg/L (≈ 0.0648 µM), respectively.
